Test results from ChEMBL document CHEMBL3808334, “Synthesis and in vitro evaluation of novel triazine analogues as anticancer agents and their interaction studies with bovine serum albumin” (Eur J Med Chem, 2016).

Legend:
Assay type in all cases: functional
[1] = system: Malme-3M; test: Growth inhibition of human MALME-3M cells assessed as cell growth at 10 uM incubated for 48 hrs by sulforhodamine B assay; details: read-out: Activity
[2] = system: A498; test: Growth inhibition of human A498 cells incubated for 48 hrs by sulforhodamine B assay; details: A498, 48 h
Outline: (§1)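 Five-dose assay: five concentrations from 10-fold or ½-log serial dilutions. Cells are plated at 5,000–40,000 per well according to doubling time, grown 24 h, then exposed 48 h at 37 °C, 5% CO₂. Fixed with cold 50% TCA (final addition) for 60 min at 4 °C and stained with 0.4% SRB in 1% acetic acid. Bound dye is solubilized in 10 mM Tris base and read at 515 nm. GI₅₀ is where [(Ti−Tz)/(C−Tz)]×100 = 50, with a time-zero plate as Tz.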

[3] = Growth inhibition of human COLO205 cells incubated for 48 hrs by sulforhodamine B assay; details: COLO 205, 48 h
Outline: (§2)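 Cells seeded at 5,000–40,000/well according to doubling time and preincubated 24 h at 37 °C, 5% CO2. Time-zero plates were TCA-fixed. DMSO concentrate was diluted in medium with 50 µg/ml gentamicin to give five concentrations (10-fold or ½ log steps), then exposed 48 h. Cells were TCA-fixed, stained with 0.4% SRB and read at 515 nm. Percent growth was taken against time-zero and control; GI50, TGI and LC50 derived.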

[4] = system: EKVX; test: Growth inhibition of human EKVX cells assessed as cell growth at 10^-5 M incubated for 48 hrs by sulforhodamine B assay; details: read-out: Activity; outline: as §2
[5] = system: HT-29; test: Growth inhibition of human HT-29 cells assessed as cell growth at 10^-8 M incubated for 48 hrs by sulforhodamine B assay; details: HT-29, 48 h, read-out: Activity
[6] = Growth inhibition of human RPMI8226 cells assessed as cell growth at 10^-4 M incubated for 48 hrs by sulforhodamine B assay; details: RPMI-8226, 48 h, read-out: Activity
[7] = system: NCI-H23; test: Growth inhibition of human NCI-H23 cells incubated for 48 hrs by sulforhodamine B assay; details: NCI-H23, 48 h
Outline: (§3)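 Cells were plated at 5,000–40,000 per well according to doubling time and preincubated 24 h at 37 °C in 5% CO2; time-zero plates were then TCA-fixed. Five concentrations (10-fold or ½-log dilutions, DMSO stock) were incubated 48 h. Cells were TCA-fixed, stained with 0.4% SRB and read at 515 nm. GI50 was taken where [(Ti−Tz)/(C−Tz)]×100 = 50.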

[8] = system: NCI-H226; test: Growth inhibition of human NCI-H226 cells assessed as cell growth at 10^-4 M incubated for 48 hrs by sulforhodamine B assay; details: NCI-H226, 48 h, read-out: Activity
[9] = Growth inhibition of human RXF393 cells assessed as cell growth at 10^-6 M incubated for 48 hrs by sulforhodamine B assay; details: RXF 393, 48 h, read-out: Activity
[10] = system: CCRF-CEM; test: Growth inhibition of human CCRF-CEM cells assessed as cell growth at 10^-4 M incubated for 48 hrs by sulforhodamine B assay; details: read-out: Activity
Outline: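 Leukemia line in the five-dose format: five concentrations from 10-fold or ½-log serial dilutions. Plated at 5,000–40,000 cells per well, preincubated 24 h, then compound added for 48 h at 37 °C, 5% CO₂. Sulforhodamine B absorbance read at 515 nm. Growth is computed against time-zero (Tz) and control (C) readings; GI₅₀ is where [(Ti−Tz)/(C−Tz)]×100 = 50.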

[11] = system: HT-29; test: Growth inhibition of human HT-29 cells incubated for 48 hrs by sulforhodamine B assay; details: HT-29, 48 h; outline: as §3
[12] = system: HT-29; test: Growth inhibition of human HT-29 cells assessed as cell growth at 10^-4 M incubated for 48 hrs by sulforhodamine B assay; details: HT-29, 48 h, read-out: Activity
[13] = system: ACHN; test: Growth inhibition of human ACHN cells assessed as cell growth at 10^-5 M incubated for 48 hrs by sulforhodamine B assay; details: read-out: Activity; outline: as §1
[14] = system: ACHN; test: Growth inhibition of human ACHN cells assessed as cell growth at 10^-4 M incubated for 48 hrs by sulforhodamine B assay; details: read-out: Activity; outline: as §1
[15] = system: MCF7; test: Growth inhibition of human MCF7 cells assessed as cell growth at 10^-7 M incubated for 48 hrs by sulforhodamine B assay; details: MCF7, 48 h, read-out: Activity
[16] = Growth inhibition of human HCC2998 cells assessed as cell growth at 10 uM incubated for 48 hrs by sulforhodamine B assay; details: HCC 2998, 48 h, read-out: Activity
Outline: (§4)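 Primary screen at one dose (10 µM) across 60 human cancer cell lines. Readout was growth percent relative to untreated control and time-zero.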

[17] = system: U-251; test: Growth inhibition of human U251 cells assessed as cell growth at 10^-6 M incubated for 48 hrs by sulforhodamine B assay; details: U-251, 48 h, read-out: Activity
[18] = Growth inhibition of human SW620 cells assessed as cell growth at 10^-4 M incubated for 48 hrs by sulforhodamine B assay; details: SW-620, 48 h, read-out: Activity
[19] = Growth inhibition of human HOP92 cells assessed as cell growth at 10^-4 M incubated for 48 hrs by sulforhodamine B assay; details: HOP-92, 48 h, read-out: Activity
[20] = system: KM12; test: Growth inhibition of human KM12 cells assessed as cell growth at 10^-4 M incubated for 48 hrs by sulforhodamine B assay; details: KM12, 48 h, read-out: Activity
[21] = Growth inhibition of human BT549 cells assessed as cell growth at 10^-7 M incubated for 48 hrs by sulforhodamine B assay; details: BT-549, 48 h, read-out: Activity; outline: as §1
[22] = system: EKVX; test: Growth inhibition of human EKVX cells assessed as cell growth at 10^-6 M incubated for 48 hrs by sulforhodamine B assay; details: read-out: Activity; outline: as §2
[23] = system: SK-MEL-28; test: Growth inhibition of human SK-MEL-28 cells incubated for 48 hrs by sulforhodamine B assay; details: SK-MEL-28, 48 h; outline: as §3
[24] = Growth inhibition of human COLO205 cells assessed as cell growth at 10 uM incubated for 48 hrs by sulforhodamine B assay; details: COLO 205, 48 h, read-out: Activity; outline: as §4
[25] = read-out: LC50 (the source's name)
[26] = read-out: pLC50 (the source's name) (converted)

Structure (SMILES): Clc1ccc(-c2nc(Nc3ccc(-c4nc5ccccc5[nH]4)cc3)nc(N3CCOCC3)n2)cc1
- growth at 10 µM [1]: -73.4%
- GI50 ([2]; read-out: GI50): 1.69 µM
- TGI ([2]; read-out: TGI): 3.29 µM
- GI50 ([2]; read-out: pGI50 (converted)): 1.7 µM
- TGI ([2]; read-out: pTGI (converted)): 3.31 µM
- GI50 ([3]; read-out: GI50): 0.305 µM
- TGI ([3]; read-out: TGI): 1.07 µM
- GI50 ([3]; read-out: pGI50 (converted)): 0.302 µM
- TGI ([3]; read-out: pTGI (converted)): 1.07 µM
- growth at 10 µM [4]: -80%
- growth at 0.01 µM [5]: 104%
- growth at 100 µM [6]: -27%
- GI50 ([7]; read-out: GI50): 1.7 µM
- TGI ([7]; read-out: TGI): 3.66 µM
- GI50 ([7]; read-out: pGI50 (converted)): 1.7 µM
- TGI ([7]; read-out: pTGI (converted)): 3.63 µM
- growth at 100 µM [8]: -25%
- growth at 1 µM [9]: -56%
- growth at 100 µM [10]: -36%
- GI50 ([11]; read-out: GI50): 0.228 µM
- TGI ([11]; read-out: TGI): 0.523 µM
- GI50 ([11]; read-out: pGI50 (converted)): 0.229 µM
- TGI ([11]; read-out: pTGI (converted)): 0.525 µM
- growth at 100 µM [12]: -42%
- growth at 10 µM [13]: -87%
- growth at 100 µM [14]: -30%
- growth at 0.1 µM [15]: 86%
- growth at 10 µM [16]: -89.9%
- growth at 1 µM [17]: -56%
- growth at 100 µM [18]: -63%
- growth at 100 µM [19]: -67%
- growth at 100 µM [20]: -67%
- growth at 0.1 µM [21]: 93%
- growth at 1 µM [22]: 58%
- GI50 ([23]; read-out: GI50): 1.6 µM
- TGI ([23]; read-out: TGI): 3.22 µM
- GI50 ([23]; read-out: pGI50 (converted)): 1.58 µM
- TGI ([23]; read-out: pTGI (converted)): 3.24 µM
- growth at 10 µM [24]: -68.4%

Structure (SMILES): c1ccc2[nH]c(-c3ccc(Nc4nc(N5CCCCC5)nc(N5CCOCC5)n4)cc3)nc2c1
- growth at 10 µM [1]: -50.2%
- GI50 ([2]; read-out: GI50): 1.77 µM
- CC50 [2, 25]: 9.89 µM
- TGI ([2]; read-out: TGI): 4.18 µM
- GI50 ([2]; read-out: pGI50 (converted)): 1.78 µM
- CC50 [2, 26]: 10 µM
- TGI ([2]; read-out: pTGI (converted)): 4.17 µM
- GI50 ([3]; read-out: GI50): 1.86 µM
- LC50 ([3]; read-out: LC50): 8.27 µM
- TGI ([3]; read-out: TGI): 3.92 µM
- GI50 ([3]; read-out: pGI50 (converted)): 1.86 µM
- LC50 ([3]; read-out: pLC50 (converted)): 8.32 µM
- TGI ([3]; read-out: pTGI (converted)): 3.89 µM
- growth at 10 µM [4]: 5%
- growth at 0.01 µM [5]: 105%
- growth at 100 µM [6]: -24%
- GI50 ([7]; read-out: GI50): 3.05 µM
- CC50 [7, 25]: > 100 µM
- TGI ([7]; read-out: TGI): 15.7 µM
- GI50 ([7]; read-out: pGI50 (converted)): 3.02 µM
- CC50 [7, 26]: > 100 µM
- TGI ([7]; read-out: pTGI (converted)): 15.8 µM
- growth at 100 µM [8]: -36%
- growth at 1 µM [9]: 46%
- growth at 100 µM [10]: 5%
- GI50 ([11]; read-out: GI50): 2.44 µM
- CC50 [11, 25]: > 100 µM
- TGI ([11]; read-out: TGI): 5.56 µM
- GI50 ([11]; read-out: pGI50 (converted)): 2.45 µM
- CC50 [11, 26]: > 100 µM
- TGI ([11]; read-out: pTGI (converted)): 5.62 µM
- growth at 100 µM [12]: -46%
- growth at 10 µM [13]: 9%
- growth at 100 µM [14]: 1%
- growth at 0.1 µM [15]: 91%
- growth at 10 µM [16]: -1.07%
- growth at 1 µM [17]: 76%
- growth at 100 µM [18]: -53%
- growth at 100 µM [19]: -71%
- growth at 100 µM [20]: -40%
- growth at 0.1 µM [21]: 95%
- growth at 1 µM [22]: 84%
- GI50 ([23]; read-out: GI50): 1.8 µM
- CC50 [23, 25]: 8.97 µM
- TGI ([23]; read-out: TGI): 4.02 µM
- GI50 ([23]; read-out: pGI50 (converted)): 1.82 µM
- CC50 [23, 26]: 8.91 µM
- TGI ([23]; read-out: pTGI (converted)): 3.98 µM
- growth at 10 µM [24]: -61.3%
